In the EternaBench riboswitch data:

Tested on: MS2 coat protein
Experiment: apparent Kd, MS2 coat protein; higher = weaker binding; RNA-MaP array; FMN 200 µM where present
Summary of the method: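 The apparent Kd is the median of filtered binding-curve fits, one per cluster, to green signal normalised to red-channel RNA signal and control-cluster median Fmax. The clusters were on Illumina sequencing chips, and stalled E. coli RNA polymerase had transcribed the designs on them. Titration used SNAP-549-labelled MS2 coat protein from 0.7 or 1.5 nM, doubling to 3 µM, without and then with constant ligand, in 100 mM Tris-HCl pH 7.5, 80 mM KCl, 4 mM MgCl2, BSA, DTT, yeast tRNA and Tween-20.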

[1] = designed as: OFF switch for flavin mononucleotide, no ligand
[2] = ligand present: flavin mononucleotide, designed as: OFF switch for flavin mononucleotide
[3] = designed as: ON switch for flavin mononucleotide, no ligand
[4] = ligand present: flavin mononucleotide, designed as: ON switch for flavin mononucleotide

Row | Sequence | apparent Kd [1] [nM] | apparent Kd [2] [nM] | apparent Kd [3] [nM] | apparent Kd [4] [nM]
1 | GGUACUCAAAGAGUACCAAUACGAACAUGAGGAUCACCCAUGUAGGAUAUGCUACUCAAAGAGUAGCAGAAGGACAUGUGCCUU | 31.4 | 252 |  | 
2 | GGUCUGAUAUGAGGAUAUGCUCAGGAAUACUGAGCAGAAGGCAUGUGAAAACAUGAGGAUCACCCAUGUAUGAUCUACAGACCA |  |  | 47 | 21.8
3 | AGGGAGGAAGCUGAGGAUAUCGUAAGGAGGACAUGAGGAUCACCCAUGUGUGUGGAAUUGGAGGACGAGAAGGCAGAGGAGUGGG |  |  | 31.5 | 36
4 | AUCUUUAACAUAGGAUAUAGUAUGAUGGUUUAAUUAGAAGGAUGUCACAUGAGGAUCACCCAUGUAAUAGGAUUACCCAUGUAU | 20.2 | 15.7 |  | 
5 | UUUGUUUAGGUAGGAUAUACUUUUAAUUUCUCUUUCCUUACAUGAGGAUCACCCAUGUUUACAUUGUAGAAGGACCACUUUGUU | 21.8 | 19.8 |  | 
6 | AAUCCACAUGAGGAUCACCCAUGUGAGGAUAUGAUACUAUGUACUUCGGUACAUAGUAUCAGAAGGCACGGAUC | 33.2 | 50.4 |  | 
7 | AACCUAUUACAGAAGGCCAGCUACAUGAGGAUCACCCAUGUCGAGUCAUGGAGGAUAUGUAGUAAUUUGCCCGCGGGCGAGUAC |  |  | 31.3 | 5.78
8 | UUUAUAUUCAGAGGAUAUUAAAGUAGUAUAACAUAAGAAGGCUGUUUGUUUUGUAAAGUAAUUCUACAUGAGGAUCACCCAUGU |  |  | 20.9 | 17
9 | CUGAUGUUAGGAUAUCAGGUUGCGCGCGAAGGCACGCAGCAUGAGAAGGAACAUGAGGAUCACCCAUGUGACGA | 40.6 | 132 |  | 
10 | GGAUAGGCCAGAGGAUAUACGUGCUAGAGAUACUAGCAAAAUUUCCUCACAUGAGGAUCACCCAUGUAGAAGGCUGUCCUAUCG | 7.31 | 49.9 |  | 
11 | ACUUGCUUGCAGAAGGGUGACAUGAGGAUCACCCAUGUAGCGGGCCGGCGUAAAGUCAGCGCGCCACAGGAUAUGCAGGCCUCG |  |  | 25.2 | 58.5
12 | GGUGGCGUGAUAACGCUAGCUAUAACAUGAGGAUCACCCAUGUAGGAUAUCCCGCCGUGAGGGCGGGAGAAGGACAACCGAUGG | 28.5 | 30.8 |  | 
13 | AUAAAUCAUGUAGGAUAUGCGUGGCGAAGCUAUGCAGAAGGACAUGAGGAUCACCCAUGUUUUUCCGUCUGCGUACAGACGGAA | 308 | 147 |  | 
14 | UGGUCAUCAUCAGGAUAUUAACGUGGGCUACAUUAAGAAGGGAUAGUGGGAGAGGAUGUGAAACAUGAGGAUCACCCAUGUUGU |  |  | 13.3 | 10.6
15 | ACGCGUUGGGAGAAGGUACAUUAAAUUAGUUUAACAUGAGGAUCACCCAUGUAAGGAUAUCCCAUCGUGUAAUAUUAUACAGCA | 10.2 | 12.2 |  | 
16 | UUUGCAUUCCGAGGAUAUUCAUUUAAUGACUUCACAUGAGGAUCACCCAUGUGGCGAUAGCCUAGGGAGAAGGCGGUUUGCUUU |  |  | 24.4 | 19.6
17 | UUAUGGUUCAAGAAGGAUGUAUUUGACUUAUACAUAGGAUAUUGUUAAAUUGAUAAUUAAUGUAACAUGAGGAUCACCCAUGUA |  |  | 8.1 | 7.39
18 | GCACUGGAUGUAGGAUAUCAGGACGAUAAGUCCUGAGAAGGACAUGAGGAUCACCCAUGUGAUAAUUCCAGUGCAAAUAAUAUA | 14.3 | 31 |  | 
19 | CUAUUCCGAGGAUAUACAUGAGGAUCACCCAUGUCGGGCCUCAGCGUUUAGCGCGUAAGUAGAAGGUGGGUUUC | 32.3 | 37.8 |  | 
20 | UAUUAGUAAGGAUAUCUCGUCAUGGACGUGAGUCCAUGACGAGAGAAGGUACAUGAGGAUCACCCAUGUUCAUU | 15.9 | 18.3 |  | 
21 | AAUAUUUAUUGAGGAUAUUCAUACACUGUAUACGGAGAAGGCAAACAAUCAUGAGGACAUGAGGAUCACCCAUGUUGUGACCAU |  |  | 19.8 | 14.3
22 | CCGGCCGCCGUGAGGAUAUGCCCGCGCGCCCGCGGGCAGAAGGCACAUGAGGAUCACCCAUGUCCCGCGGCACC | 13.8 | 15.7 |  | 
23 | CUCAUGUGAGGAUAUGUGAUCAACCUUCUAUAUAGAUGAUGACAGAAGGCACAUGAGGAUCACCCAUGUAGAUC | 65.5 | 20.1 |  | 
24 | GGUGGACAUGAGGAUCACCCAUGUGAGGAUAUCGGCUGGCUAGCGGCGGAUGGCUUCUCGAGAAGGCGCAUAGU | 80.2 | 67.5 |  | 

Row | Sequence | apparent Kd [1] [nM] | apparent Kd [2] [nM] | apparent Kd [3] [nM] | apparent Kd [4] [nM]
25 | UUUGGGUGAGGAUAUCAGUCUGGAUCAGACUAGAUCCUGACUGAGAAGGCACAUGAGGAUCACCCAUGUGAGUU | 294 | 320 |  | 
26 | UGCUACGUUUCGUAGCAGCUAGGUGAGGAUAUUCAAUUUUUCACAUGAGGAUCACCCAUGUAUGUGAAGAAGGCGCCUAGAAAC |  |  | 11.6 | 4.61
27 | UCGCUCCGUGUAGGAUAUCGCCGUUCUACUCGGCGAGAAGGACAUGAGGAUCACCCAUGUAUGUUAUUAUCACGUGUGGCGCGC | 18.5 | 29.5 |  | 
28 | CCGAUAAUGUAGGAUAUCGUAUCGGAAACGAUACGAGAAGGACAAACAUGAGGAUCACCCAUGUUCCUUAACGG | 15.5 | 16.5 |  | 
29 | UCAUGGUAGCAGGAUAUGCUUGUUUUUUUUUUUGCAGAAGGGCUUACAUGAGGAUCACCCAUGUGUUAGGUCUA | 25.2 | 30.8 |  | 
30 | AGGAAACAUGAGGAUCACCCAUGUAAAAAUAUGGGAGGAUAUGCGAAAAGAAACAAAGAAGCAGAAGGCCUAAGAA |  |  | 89.8 | 23.1
31 | UGCAGCGUGCACAUGAGGAUCACCCAUGUGCCAGCGGACGCACAGGAUAUGCAAUCGUACGGCUAGCAGAAGGGUGGGUCUCAC |  |  | 13.5 | 7.13
32 | GCACGACAUGUAGGAUAUCGAGCGCCGGGCGCUCGAGAAGGACAUGAGGAUCACCCAUGUAUUCUGAGUGACCGAGGUCUGUGC | 72.9 | 594 |  | 
33 | GUAUAGGACAGAGGAUAUACGUGCUAGAGAUACUAGCAAAAUUUCCUCACAUGAGGAUCACCCAUGUAGAAGGCUGUCCUAUCG | 17.1 | 498 |  | 
34 | GAGCUGACAAUAAAUAACUCAAAUACAUGAGGAUCACCCAUGUAGGAUAUGCAGUGGAAUACACUGCAGAAGGACAUAGUCAGC | 13.4 | 21.8 |  | 
35 | AAGCCCUGAGGAUAUCCCAACUCGCACAUGAGGAUCACCCAUGUUCUUCUCUGGGUUUCGGGAGAAGGCAGGCCUC | 96.5 | 43.8 |  | 
36 | CAGUAUUUCGAAGGAUAUGGUUACAUGAGGAUCACCCAUGUAUUUUUUGUGAUCUUAAAAUUGAUCCAGAAGGUCGUAUAACUG | 101 | 232 |  | 
37 | GGUUGGCGAGGAUAUACAUGAGGAUCACCCAUGUGGUCCUGCGGUGGUAUCGCCCUUUGUAGAAGGCGCGGGUC | 112 | 117 |  | 
38 | AUAUGAUAGAUAGGAUAUACUGUGGUUGAAUGUGUAGAAGGAUCGAUAGGGAAAUGUACAUGAGGAUCACCCAUGUUGUGGAUU |  |  | 48.4 | 39.9
39 | GUGAAGAAUUAAGGAUAUUGAAUACAUAUGUUUAACAUGAGGAUCACCCAUGUGGGUUGCGGUAUCGAGAAGGUAAAUUACUGG |  |  | 111 | 126
40 | GUGACACAUGAGGAUCACCCAUGUGAGGAUAUGAUACUAUGUACUUCGGUACAUAGUAUCAGAAGGCACAGUGA | 50.2 | 119 |  | 
41 | UGGUACUCGGGAGGAUAUGGGAAGAUACAUGAGGAUCACCCAUGUUUAAGAAUGCCGAGAGGCAACUAGAAGGCCCUAGUACCU |  |  | 457 | 23.4
42 | UUGGACGUCGUAGGAUAUGUAGGCUAUUCCUACAUGAGGAUCACCCAUGUUGACAUGGAAGAAGGACAGAAGGACGAUGUCCAU |  |  | 30.4 | 3.85
43 | GUCAGCUCGUGAGGAUAUGCAUCACUGCUUCGGCAGUGUAUUAAGAUCACAUGAGGAUCACCCAUGUAGAAGGCACGAGCUGAU | 7.3 | 41.7 |  | 
44 | AAAAAGUGAGGAUAUACAUGAGGAUCACCCAUGUGAAAGUCGAAAAAAAAGACAAGAAGUAGAAGGCACAAAAA | 30.4 | 34.9 |  | 
45 | CUGGUGUGAGGAUAUCAGGGCACGCCCAAGGGCGUACCAAAUGAGAAGGCACAUGAGGAUCACCCAUGUGGGAC | 36.5 | 160 |  | 
46 | GUAGCUAUCGGAGGAUAUUCAUACCGCAAACGGACAUGAGGAUCACCCAUGUGGCGAAAGCAUUGGGAGAAGGCCGAUAGCUAC |  |  | 22.5 | 5.68
47 | CAGCGAAAGCUGAAUCUGUAGAGAGAGGAUAUACGUCAUAAGAUGCAUACAUGAGGAUCACCCAUGUAGAAGGCUCUCUACAGU | 5.68 | 6.7 |  | 
48 | UUAUUAUAUGUAGGAUAUGCAUAUUAUUAUUGUGCAGAAGGACAUGAGGAUCACCCAUGUAUACUAUUAUUAUAUAUUAUAUAU | 10.8 | 13.6 |  | 
